Each structure is given as a SMILES string.

For the experiment, the system named is MCF7. Kind of experiment: Antiproliferative activity against human MCF7 cells after 72 hrs by MTT assay. The experiment is classed as functional, cell-based. Conditions: MCF7, 72 h. A digest of the protocol: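 MCF7 breast cancer cells in exponential growth seeded at 8 × 10^3 cells/well and left 24 h to attach. Medium was then switched to serum-free RPMI containing compound at […]. Cells were cultured 72 h at 37 °C in 5% CO2, then given MTT for 4 h and solubilized. A570 was converted to cell number using a hemocytometer-based standard curve. IC50 was obtained by nonlinear regression of log concentration versus cells/well.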
Take `C/C1=C/C(=O)O[C@@H]2C[C@@H](CC[C@H](C)/C=C\CC1)O[C@@](O)([C@@H]1CSC(=O)N1)C2` [LATRUNCULIN B]: the half-inhibitory concentration (IC50) (in general, the point on the concentration scale where inhibition reaches its midpoint) is 1.91 µM.

Molecule `C/C1=C/C(=O)O[C@@H]2C[C@@H](CC[C@H](C)/C=C\C=C\CC1)O[C@@](O)([C@@H]1CSC(=O)N1)C2` [LATRUNCULIN A] had an IC50 of 2.08 µM.

For `COc1ccc(CC(=O)N2C(=O)SC[C@H]2[C@@]2(OC)C[C@H]3C[C@@H](CC[C@H](C)/C=C\C=C\CC/C(C)=C\C(=O)O3)O2)cc1`, the midpoint of inhibition, the IC50, lay at 15.4 µM. The figure for `C/C1=C/C(=O)O[C@@H]2C[C@@H](CC[C@H](C)/C=C\C=C\CC1)O[C@@](OC(=O)NCc1ccccc1)([C@@H]1CSC(=O)N1)C2` is 3.5 µM; for `CO[C@]1([C@@H]2CSC(=O)N2Cc2ccccc2)C[C@H]2C[C@@H](CC[C@H](C)/C=C\C=C\CC/C(C)=C\C(=O)O2)O1` it is 1.28 µM; for `C/C1=C/C(=O)O[C@@H]2C[C@@H](CC[C@H](C)/C=C\C=C\CC1)O[C@@](OCCc1ccccc1)([C@@H]1CSC(=O)N1)C2` it is 10 µM. In turn, `C/C1=C/C(=O)O[C@@H]2C[C@@H](CC[C@H](C)/C=C\C=C\CC1)O[C@@](OC(=O)NCCBr)([C@@H]1CSC(=O)N1)C2` gave an IC50 of 19.4 µM.

In turn, `CCN1C(=O)SC[C@H]1[C@@]1(O)C[C@H]2C[C@@H](CC[C@H](C)/C=C\C=C\CC/C(C)=C\C(=O)O2)O1` gave an IC50 of 1.05 µM. As for `CCCCCCCCO[C@]1([C@@H]2CSC(=O)N2)C[C@H]2C[C@@H](CC[C@H](C)/C=C\CC/C(C)=C\C(=O)O2)O1` [15-O-OCTYLLATRUNCULIN B], the figure is 50.1 µM; as for `CCN1C(=O)SC[C@H]1[C@@]1(OC)C[C@H]2C[C@@H](CC[C@H](C)/C=C\C=C\CC/C(C)=C\C(=O)O2)O1`, 20.7 µM; as for `CO[C@]1([C@@H]2CSC(=O)N2)C[C@H]2C[C@@H](CC[C@H](C)/C=C\CC/C(C)=C\C(=O)O2)O1` [15-METHOXYLATRUNCULIN B], 19.3 µM.

The molecule `C/C1=C/C(=O)O[C@@H]2C[C@@H](CC[C@H](C)/C=C\C=C\CC1)O[C@@](OC(=O)NCCCl)([C@@H]1CSC(=O)N1)C2` gave an IC50 of 17.3 µM. The figure for `C/C1=C/C(=O)O[C@@H]2C[C@@H](CC[C@H](C)/C=C\C=C\CC1)O[C@@](O)([C@@H]1CSC(=O)N1CO)C2` is 8.34 µM; for `CO[C@]1([C@@H]2CSC(=O)N2C(=O)c2ccccc2)C[C@H]2C[C@@H](CC[C@H](C)/C=C\C=C\CC/C(C)=C\C(=O)O2)O1` it is 1.82 µM.

`C/C1=C/C(=O)O[C@@H]2C[C@@H](CC[C@H](C)/C=C\C=C\CC1)O[C@@](OC(=O)Nc1ccccc1)([C@@H]1CSC(=O)N1)C2` showed an IC50 of 7.69 µM.

`CO[C@]1([C@@H]2CSC(=O)N2)C[C@H]2C[C@@H](CC[C@H](C)/C=C\C=C\CC/C(C)=C\C(=O)O2)O1` gave an IC50 of 10.2 µM. As for `CC(=O)N1C(=O)SC[C@H]1[C@@]1(O)C[C@H]2C[C@@H](CC[C@H](C)/C=C\CC/C(C)=C\C(=O)O2)O1` [N-ACETYLLATRUNCULIN B], the figure is 4.3 µM; as for `C/C1=C/C(=O)O[C@@H]2C[C@@H](CC[C@H](C)/C=C\CC1)O[C@@](O)([C@@H]1CSC(=O)N1CO)C2` [N-HYDROXYMETHYLLATRUNCULIN B], 2.35 µM. Turning to `C/C1=C/C(=O)O[C@@H]2C[C@@H](CC[C@H](C)/C=C\C=C\CC1)O[C@@](OC(=O)NCCCCl)([C@@H]1CSC(=O)N1)C2`, inhibition was half-maximal at 25.7 µM (IC50). In the case of `CO[C@]1([C@@H]2CSC(=O)N2C)C[C@H]2C[C@@H](CC[C@H](C)/C=C\C=C\CC/C(C)=C\C(=O)O2)O1`, the half-inhibitory concentration (IC50) is 13.1 µM. As for `CO[C@]1([C@@H]2CSC(=O)N2CCCO)C[C@H]2C[C@@H](CC[C@H](C)/C=C\C=C\CC/C(C)=C\C(=O)O2)O1`, the figure is 19.2 µM; as for `CCCCO[C@]1([C@@H]2CSC(=O)N2)C[C@H]2C[C@@H](CC[C@H](C)/C=C\CC/C(C)=C\C(=O)O2)O1` [15-O-BUTYLLATRUNCULIN B], 50.1 µM. As for `C/C1=C/C(=O)O[C@@H]2C[C@@H](CC[C@H](C)/C=C\C=C\CC1)O[C@@](OC(=O)c1ccccc1)([C@@H]1CSC(=O)N1)C2`, the figure is 1.92 µM.

The molecule `CO[C@]1([C@@H]2CSC(=O)N2C2CCCC2)C[C@H]2C[C@@H](CC[C@H](C)/C=C\C=C\CC/C(C)=C\C(=O)O2)O1` showed an IC50 of 5.2 µM. `C/C1=C/C(=O)O[C@@H]2C[C@@H](CC[C@H](C)/C=C\C=C\CC1)O[C@@](O)([C@@H]1CSC(=O)N1Cc1ccccc1)C2`: the midpoint of inhibition, the IC50, lay at 1.59 µM.

(Values after ChEMBL document CHEMBL1240492, “3D-QSAR studies of latrunculin-based actin polymerization inhibitors using CoMFA and CoMSIA approaches” (Eur J Med Chem, 2010).)
